Experiments:
[1] = test system: formalin‐induced pain responses in rats; conditions: ref 34 (Maione et al (2007)); cited from earlier work
motor coordination = conditions: ref 17 (Watabiki et al (2017)); cited from earlier work
[2] = test system: CFA‐induced mechanical allodynia in rats; assay: CFA‐induced inflammatory pain; assay type: in vivo; conditions: rat, 1 and 4 hours after administration
Procedure, shortened: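 Male Sprague‐Dawley rats received 50% CFA intraplantar (0.1 mL, right hind paw). PWT was measured 5 days later by von Frey up‐down method. The test compound (0.5% HPMC suspension) was dosed orally 1 h before PWT. Naproxen (0.5% methylcellulose) was dosed orally 4 h before PWT. Dosing volume 10 mL/kg. n=9, mean ± SEM; Steel's or Wilcoxon test.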

[3] = test system: CFA‐induced mechanical allodynia in rats; conditions: cited from earlier work; for mechanical allodynia on CFA‐induced inflammatory pain: rats
catalepsy = conditions: ref 13 (Ahn et al (2011)); cited from earlier work
human FAAH = target: T1, human FAAH (Homo sapiens, UniProt O00519); assay: FAAH inhibition, human microsomes; assay type: biochemical
T1 sequence (O00519 1-579): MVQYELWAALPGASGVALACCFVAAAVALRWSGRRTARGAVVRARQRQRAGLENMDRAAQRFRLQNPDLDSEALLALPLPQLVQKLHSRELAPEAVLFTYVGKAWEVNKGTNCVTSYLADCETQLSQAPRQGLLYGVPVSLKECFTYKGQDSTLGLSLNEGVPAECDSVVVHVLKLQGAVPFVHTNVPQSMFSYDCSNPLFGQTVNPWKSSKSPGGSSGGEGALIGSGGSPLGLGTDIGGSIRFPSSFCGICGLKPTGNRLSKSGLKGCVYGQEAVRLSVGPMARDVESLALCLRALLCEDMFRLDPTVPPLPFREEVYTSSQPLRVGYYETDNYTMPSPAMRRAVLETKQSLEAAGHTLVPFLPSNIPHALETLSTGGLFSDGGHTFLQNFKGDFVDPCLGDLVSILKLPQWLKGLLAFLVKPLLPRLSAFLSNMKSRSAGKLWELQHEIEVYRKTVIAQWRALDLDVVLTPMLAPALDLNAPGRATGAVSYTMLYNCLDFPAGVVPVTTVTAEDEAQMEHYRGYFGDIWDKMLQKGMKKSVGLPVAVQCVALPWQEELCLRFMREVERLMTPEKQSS

PAF (h) = PAF (h) (Homo sapiens, UniProt P25105); assay: Cerep BioPrint profiling and follow-up IC50; assay type: binding
Chain of PAF (h) (P25105 whole entry): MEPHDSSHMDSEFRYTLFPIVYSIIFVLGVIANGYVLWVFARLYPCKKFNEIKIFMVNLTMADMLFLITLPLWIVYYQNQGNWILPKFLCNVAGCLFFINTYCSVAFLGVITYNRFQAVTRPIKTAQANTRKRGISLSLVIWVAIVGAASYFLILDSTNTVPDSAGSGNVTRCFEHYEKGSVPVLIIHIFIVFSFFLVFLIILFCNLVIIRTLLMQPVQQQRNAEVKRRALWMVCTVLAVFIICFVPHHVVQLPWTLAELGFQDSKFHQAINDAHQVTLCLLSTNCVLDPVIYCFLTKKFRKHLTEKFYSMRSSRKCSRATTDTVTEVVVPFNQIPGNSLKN

catalepsy in rats = assay: Catalepsy; assay type: in vivo; conditions: rat, cut‐off 90 s
[4] = test system: formalin‐induced pain responses in rats; assay: Formalin test; assay type: in vivo; conditions: rat; for formalin‐induced pain responses, late phase: 10 to 45 minutes; for formalin‐induced pain responses, early phase: 0 to 10 minutes
Procedure, shortened: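 Male Wistar rats received oral dosing 1 h before injection: test compound in 0.5% HPMC or pregabalin in saline, 10 mL/kg. Then 0.5% formalin (50 µL) was injected into the left hind‐paw plantar surface. Flinching, licking and biting time was scored manually over 45 min: early phase 0–10 min, late phase 10–45 min. n=6, mean ± SEM; Dunnett's or Student's t‐test.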

[5] = Pharmacokinetic study in rats; assay type: in vivo; conditions: male, Sprague-Dawley, rat, plasma
Procedure, shortened: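 Male Sprague‐Dawley rats. IV dose: 1 mg/kg in 40% dimethylacetamide/40% PEG400/20% water (1 mL/kg). Oral doses: 0.3, 1, 3 mg/kg as 0.5% HPMC suspension. Serial plasma was obtained by centrifugation (2,150g, 15 min, 4°C), extracted with ethyl acetate by supported‐liquid extraction, and reconstituted in 45% acetonitrile/55% 10 mmol/L ammonium acetate. Analysis by LC‐MS/MS; noncompartmental parameters.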

[6] = test system: motor coordination in rats; assay: Motor coordination; assay type: in vivo; conditions: rat, p.o., cut‐off 200 s
Procedure, shortened: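 Male Sprague‐Dawley rats were trained at 20 rpm on 2 consecutive days, up to five trials, until they walked ≥200 s. They were retrained in two sessions on test day; rats reaching the criterion once were used. Time on the rod (cut‐off 200 s) was recorded 1 h after the oral test compound or 2 h after pregabalin. n=10, mean ± SEM; Steel's test.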

5-HT2B (h) = 5-HT2B (h) (Homo sapiens, UniProt P41595); assay: Cerep BioPrint profiling and follow-up IC50; assay type: binding
Chain of 5-HT2B (h) (P41595 whole entry): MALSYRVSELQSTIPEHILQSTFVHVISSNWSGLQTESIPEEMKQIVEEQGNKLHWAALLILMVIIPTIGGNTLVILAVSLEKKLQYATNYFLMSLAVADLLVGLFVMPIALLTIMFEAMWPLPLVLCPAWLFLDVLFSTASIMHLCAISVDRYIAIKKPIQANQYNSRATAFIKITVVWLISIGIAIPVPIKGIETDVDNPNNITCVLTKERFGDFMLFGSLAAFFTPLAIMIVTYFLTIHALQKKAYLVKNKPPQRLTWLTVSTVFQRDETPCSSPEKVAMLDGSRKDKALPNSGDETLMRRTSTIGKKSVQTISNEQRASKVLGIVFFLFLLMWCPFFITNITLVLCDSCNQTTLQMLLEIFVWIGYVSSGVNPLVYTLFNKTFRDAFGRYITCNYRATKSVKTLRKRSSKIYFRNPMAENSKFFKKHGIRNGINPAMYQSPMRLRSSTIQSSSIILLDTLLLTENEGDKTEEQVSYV

[7] = target: T2, human monoacylglycerol lipase (MAGL) (Homo sapiens, UniProt Q99685); assay: MAGL inhibitor screening assay kit; assay type: biochemical; conditions: 30 μmol/L
T2 sequence (Q99685 1-303): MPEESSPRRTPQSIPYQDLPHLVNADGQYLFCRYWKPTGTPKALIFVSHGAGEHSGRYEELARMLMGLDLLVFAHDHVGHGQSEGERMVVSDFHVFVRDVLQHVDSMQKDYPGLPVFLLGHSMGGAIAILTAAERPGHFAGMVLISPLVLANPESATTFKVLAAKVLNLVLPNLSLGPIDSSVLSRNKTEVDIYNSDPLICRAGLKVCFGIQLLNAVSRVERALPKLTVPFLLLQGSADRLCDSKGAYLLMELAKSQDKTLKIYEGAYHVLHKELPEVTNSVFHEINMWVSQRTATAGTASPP

[8] = test system: AEA concentrations in rat brain; assay: AEA concentrations in rat brain; assay type: in vivo
rat FAAH = target: T3, rat FAAH (Rattus norvegicus, UniProt P97612); assay: FAAH inhibition, rat brain microsomes, AAMCA fluorescence, IC50; assay type: biochemical
T3 sequence (P97612 1-579): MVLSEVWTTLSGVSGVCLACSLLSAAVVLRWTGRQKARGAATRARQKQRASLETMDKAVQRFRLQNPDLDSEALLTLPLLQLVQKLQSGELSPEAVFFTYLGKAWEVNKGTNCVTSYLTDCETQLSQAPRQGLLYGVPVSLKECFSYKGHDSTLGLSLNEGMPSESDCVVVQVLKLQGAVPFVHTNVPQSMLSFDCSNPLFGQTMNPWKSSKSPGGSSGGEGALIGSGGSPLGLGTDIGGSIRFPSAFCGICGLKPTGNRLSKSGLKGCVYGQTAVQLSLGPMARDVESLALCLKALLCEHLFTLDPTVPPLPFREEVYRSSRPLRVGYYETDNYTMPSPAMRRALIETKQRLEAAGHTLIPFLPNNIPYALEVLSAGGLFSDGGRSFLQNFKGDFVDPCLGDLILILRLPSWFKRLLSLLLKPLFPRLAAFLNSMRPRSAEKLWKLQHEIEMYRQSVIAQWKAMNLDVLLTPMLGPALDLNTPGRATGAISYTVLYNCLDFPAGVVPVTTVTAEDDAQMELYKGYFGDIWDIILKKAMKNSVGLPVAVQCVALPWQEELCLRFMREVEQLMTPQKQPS

[9] = test system: CCI‐induced mechanical allodynia in rats; assay: CCI‐induced neuropathic pain; assay type: in vivo; conditions: rat, 4 hours
Procedure, shortened: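 Male Sprague‐Dawley rats. Under anesthesia, the left sciatic nerve was loosely tied with four ligatures at 1 mm intervals; in shams the right nerve was exposed but not ligated. On day 14 after surgery, the test compound (0.5% HPMC suspension) or pregabalin (saline) was given orally at 10 mL/kg 4 h before PWT. PWT was measured by von Frey up‐down method. n=8, mean ± SEM; Steel's or Wilcoxon test.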

[10] = test system: spinal nerve ligation‐induced mechanical allodynia; conditions: rats; single systemic administration; cited from earlier work
[11] = test system: partial sciatic nerve ligation‐induced mechanical allodynia; conditions: rats; cited from earlier work
[12] = 30 mg/kg p.o. 1 hour before formalin

CCCCC/C=C\C/C=C\C/C=C\C/C=C\CCCC(=O)NCCc1c[nH]c2ccc(O)cc12 [AA‐5‐HT, N‐arachidonoyl‐serotonin]
formalin‐induced pain responses [1]: significantly decreased formalin‐induced pain responses only in the late phase

O=C(Nc1ccccc1)C1CCN(C(=O)Oc2cccnc2)CC1 [ASP8477, 3‐pyridyl 4‐(phenylcarbamoyl)piperidine‐1‐carboxylate]
effect on motor coordination (motor coordination): did not affect motor coordination up to 30 mg/kg

COc1ccc2cc([C@H](C)C(=O)O)ccc2c1 [Naproxen, (S)‐(+)‐6‐methoxy‐α‐methyl‐2‐naphthaleneacetic acid, reference compound]
mechanical allodynia (PWT), CFA‐induced inflammatory pain ([2]; 15 mg/kg p.o.): significantly suppressed

O=C(Nc1cccnc1)N1CCC(Cc2cccc(Oc3ccc(C(F)(F)F)cn3)c2)CC1 [PF‐3845, N‐3‐pyridinyl‐4‐[[3‐[[5‐(trifluoromethyl)‐2‐pyridinyl]oxy]phenyl]methyl]‐1‐piperidinecarboxamide]
mechanical allodynia on CFA‐induced inflammatory pain [3]: improved mechanical allodynia

O=C(Nc1cccnn1)N1CCC(=Cc2cccc(Oc3ccc(C(F)(F)F)cn3)c2)CC1 [PF‐04457845, N‐pyridazin‐3‐yl‐4‐(3‐{[5‐(trifluoromethyl)pyridin‐2‐yl]oxy}benzylidene)piperidine‐1‐carboxamide]
mechanical allodynia on CFA‐induced inflammatory pain [3]: improved mechanical allodynia | minimum effective dose in CFA‐induced inflammatory pain ([3]; ref 13 (Ahn et al (2011))): 0.1 mg/kg | effects on catalepsy (catalepsy): no effects on catalepsy up to 100‐fold higher dose

O=C(Nc1cccnn1)N1CCN([C@@H]2CCOc3cc(C(F)(F)F)ccc32)CC1 [PKM‐833, (R)‐N‐(pyridazin‐3‐yl)‐4‐(7‐(trifluoromethyl)chroman‐4‐yl)piperazine‐1‐carboxamide]
IC50 (human FAAH): 0.0088 ± 0.003 µM | selectivity against other molecular targets (human FAAH; FAAH versus 137 other molecular targets): more than 200 fold | IC50 (PAF (h)): 2.3 µM | Duration (s), catalepsy (catalepsy in rats; 10 mg/kg, p.o., 1 h): 0.5 ± 0.1 s | Duration (s), catalepsy (catalepsy in rats; 10 mg/kg, p.o., 4 h): 3.7 ± 1.9 s | Duration (s), catalepsy (catalepsy in rats; 30 mg/kg, p.o., 1 h): 0.8 ± 0.2 s | Duration (s), catalepsy (catalepsy in rats; 30 mg/kg, p.o., 4 h): 1.0 ± 0.3 s | formalin‐induced pain responses, late phase ([4]; 3 mg/kg p.o. 1 hour before formalin): significantly reduced | formalin‐induced pain responses, early phase ([4]; 0.3‐3 mg/kg p.o. 1 hour before formalin): Neither PKM‐833 nor pregabalin changed | half-life ([5]; iv, 1 mg/kg): 5.8 h | bioavailability ([5]; po): 41 to 91% | Duration (s) on rotarod ([6]; 10 mg/kg, 1 h): 200 ± 0 s | Duration (s) on rotarod ([6]; 30 mg/kg, 1 h): 195 ± 6 s | IC50 (5-HT2B (h)): 6.4 µM | inhibition of human MAGL [7]: did not inhibit | mechanical allodynia (PWT), CFA‐induced inflammatory pain ([2]; 0.3 to 3 mg/kg p.o.): significantly suppressed | AEA concentrations in rat brain, time course ([8]; 1 mg/kg p.o., 1 to 48 hours before decapitation): significantly elevated for 8 hours but not at 24 and 48 hours | AEA concentrations in rat brain, dose dependence ([8]; 0.3‐3 mg/kg p.o., 1 hour before decapitation): significant effects at doses of 1 and 3 mg/kg | IC50 (rat FAAH): 0.01 ± 0.003 µM | mechanical allodynia (PWT), CCI‐induced neuropathic pain ([9]; PKM‐833 30 mg/kg p.o. (3‐30 mg/kg tested)): did not attenuate

CC(C)C[C@H](CN)CC(=O)O [Pregabalin, 3(S)‐(aminomethyl)‐5‐methylhexanoic acid, reference compound]
formalin‐induced pain responses, early phase [4, 12]: Neither PKM‐833 nor pregabalin changed | formalin‐induced pain responses, late phase [4, 12]: significantly reduced | Duration (s) on rotarod ([6]; 10 mg/kg, 2 h): 199 ± 1 s | Duration (s) on rotarod ([6]; 30 mg/kg, 2 h): 167 ± 14 s | mechanical allodynia (PWT), CCI‐induced neuropathic pain ([9]; pregabalin 30 mg/kg p.o.): significantly antagonized

NC(=O)c1cccc(-c2cccc(OC(=O)NC3CCCCC3)c2)c1 [URB597, (3'‐(aminocarbonyl)[1,1'‐biphenyl]‐3‐yl)‐cyclohexylcarbamate]
spinal nerve ligation‐induced mechanical allodynia [10]: improved | partial sciatic nerve ligation‐induced mechanical allodynia [11]: had no improvement

CS(=O)(=O)O.Cc1c(C(=O)c2cccc3ccccc23)c2cccc3c2n1[C@H](CN1CCOCC1)CO3 [WIN 55,212‐2, (R)‐(+)‐(2,3; dihydro‐5‐methyl‐3‐(4‐morpholinylmethyl)pyrrolo[1.2.3‐de]‐1,4‐benzoxazin‐6‐yl)‐1‐naphthalenylmethanone mesylate, reference compound]
Duration (s), catalepsy (catalepsy in rats; 3 mg/kg, s.c., 1 h): 13 ± 2 s | Duration (s), catalepsy (catalepsy in rats; 3 mg/kg, s.c., 4 h): 77 ± 7 s
